Most compounds without a hit are left out; they make up all but 2.7% or so of the library.
OXTR ag – agonists of human oxytocin receptor | AID 2435 | CHO-OTR cells, Fluo-8 calcium fluorescence; normalized: DMSO 0%, oxytocin 100% | activation, % at 3 µM | P30559 | hit rate 0.32% among 320,000;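 active = activation above the mean of all tested compounds plus 3 SD, cutoff set per screening run, cut at about 20% in these data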;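 also: peak over basal fluorescence ratio from a 100 s FLIPR kinetic read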
OX1R antag-1 – blocks the human orexin 1 receptor; inhibition, % at 6.6 µM; AID 485270; OX1R-expressing cells, FRET antagonist read-out; hit rate 1.8% among 330,000; O43613; in the data active = inhibition mostly above about 38%, no sharp cut-off; inactive = mostly below about 40%;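 also: 0% = agonist challenge alone and 100% = reference antagonist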
Target sequence (O43613 whole entry, looked up): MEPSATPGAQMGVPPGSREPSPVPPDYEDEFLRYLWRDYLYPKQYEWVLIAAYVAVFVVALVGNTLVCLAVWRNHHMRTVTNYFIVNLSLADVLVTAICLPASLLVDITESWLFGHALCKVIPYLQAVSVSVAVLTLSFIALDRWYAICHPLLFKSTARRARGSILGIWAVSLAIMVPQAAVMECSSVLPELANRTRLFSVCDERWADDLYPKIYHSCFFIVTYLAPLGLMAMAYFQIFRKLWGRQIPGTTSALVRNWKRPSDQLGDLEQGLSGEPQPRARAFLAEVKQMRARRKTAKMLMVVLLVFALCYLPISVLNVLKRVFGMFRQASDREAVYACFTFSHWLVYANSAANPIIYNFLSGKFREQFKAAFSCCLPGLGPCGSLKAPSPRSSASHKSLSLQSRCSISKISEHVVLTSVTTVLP
CHO parental Ca – signal in parental CHO cells, OX1R antagonist counter-screen; parental CHO-K1, ATP-induced calcium, Fluo-8 fluorescence; inhibition, % at 5.6 µM; hit rate 0.63% among 330,000;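 active = inhibition above that plate's mean sample inhibition plus 3 SD, cut at about 26% in these data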;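 also: 0% = ATP-challenged DMSO wells and 100% = DMSO wells without ATP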
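Material – parental CHO cells · Reagent – ATP stimulus · Compound – single nominal dose of 5.6 µM per compound · Detection – Fluo-8 fluorescence · Read-out basis – percent inhibition of calcium signal · Controls – ATP-challenged DMSO wells low, unchallenged DMSO wells high · Repeats – no replicates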
OX1R antag-2 – human HCRTR1 antagonism. O43613. CHO/OX1R cells, Fluo-8 calcium fluorescence, orexin A. inhibition, % at 5 µM. hit rate 0.43% among 330,000. AID 434989;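 active = inhibition above its plate's threshold, mean inhibition of all tested compounds on the plate plus 3 SD, cut at about 37% in these data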;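 also: 0% = orexin A challenge wells and 100% = SB-334867-A antagonist wells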
OXTR potentiate – potentiators of human oxytocin receptor; P30559; CHO-OTR cells, Fluo-8 calcium fluorescence, potentiator mode; 0% = oxytocin EC15, 100% = EC100; activation, % at 3 µM; hit rate 0.061% among 320,000;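 active = activation above that plate's cutoff, the mean activation of tested compounds plus 3 SD, cut at about 6.6% in these data, passing the limit was not always enough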;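 also: 100% uses oxytocin at 75 nM as the full agonist control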
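Material: human OTR in CHO cells. Compound: 3.0 µM, one dose. Timing: compound 6 min at room temperature before oxytocin, 100 s read. Evaluation: % activation of max/min ratio relative to oxytocin controls. Replication: single well per compound, singlicate. Signal: Fluo-8 calcium dye fluorescence.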
V1R ag counter – activates human V1a receptor in oxytocin agonist counter-screen; AID 2797; CHO-V1R cells, Fluo-8 calcium fluorescence, agonist mode; 0% DMSO, 100% 3 nM vasopressin; hit rate 0.25% among 320,000; P37288; activation, % at 3 µM;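 active = activation above the mean activation of all tested compounds plus 3 SD, per screening run, cut at about 20% in these data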;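 also: signal is peak over basal fluorescence ratio across a 100 second FLIPR read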
OX1R HTRF confirm – OX1R (human) antagonism, HTRF confirmed. shares compounds with OX1R antag-1. OX1R-expressing cells, HTRF antagonist assay. inhibition, % at 6.6 µM. hit rate 49% among 1,800; in the data active = inhibition above about 55%;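 also: CHO cells expressing OX1R stimulated with orexin A at about EC80; 0% = agonist challenge alone and 100% = reference antagonist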
CHO-K1 HTRF cnt – counter-screen for OX1R antagonists: effect in parental CHO-K1 cells. shares compounds with OX1R antag-1. HTRF counterscreen. inhibition, % at 6.6 µM. hit rate 48% among 1,800. AID 493232; in the data active = inhibition above about 17%;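 also: 0% = agonist challenge with vehicle and 100% = vehicle alone without agonist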
* = called active by the depositor; / = no result given.

SMILES	OXTR ag	OX1R antag-1	CHO parental Ca	OX1R antag-2	OXTR potentiate	V1R ag counter	OX1R HTRF confirm	CHO-K1 HTRF cnt
COc1ccc(CC(=O)NCC(=O)N=Nc2c(O)[nH]c3ccccc23)cc1	2	34	2	8	0	1	/	/
COc1ccccc1OCCCOc1cccc(/C=C2\SC(=O)NC2=O)c1	4	78*	-10	-13	-20	7	54	22*
NC(=O)N=Nc1c(O)[nH]c2ccc([N+](=O)[O-])cc12	0	102*	-7	-19	-1	1	45	63*
Cc1ccc(-c2nnc(SCC#CCOC(=O)c3cccs3)o2)cc1	-1	31	-10	-8	-11	2	/	/
N#C/C(=N\Nc1ccc(F)cc1)C(=O)C1CC1	5	9	0	4	-17	9	/	/
O=C(COC(=O)c1ccc(Cl)c([N+](=O)[O-])c1)NC1CCCC1	0	17	-8	-10	-5	0	/	/
COc1ccc(CCNC(=O)CCC(=O)NC2CCCC(C)C2C)cc1OC (configuration not stated)	0	1	-9	-31	-4	0	/	/
COc1ccc(-c2cc(C(F)(F)F)n3ncc(C(=O)O)c3n2)cc1OC	0	82*	-3	14	-5	1	32	55*
COc1ccc(NC(=O)Nc2ccc3c(c2)C(=O)N([C@H](C)CO)C[C@H](C)[C@@H](CN(C)C(=O)Nc2c(C)noc2C)O3)cc1	1	6	-1	-2	2	0	/	/
O=C(NNC(=O)c1cc(-c2ccccc2)nc2ccccc12)Nc1cccc(Cl)c1	-1	90*	-6	-14	-21	2	14	5
Cc1ccc(Oc2c(C(N)=O)cc([N+](=O)[O-])cc2[N+](=O)[O-])cc1	1	105*	-3	-3	-6	1	80*	76*
O=C(NNC(=O)c1ccc([N+](=O)[O-])cc1Cl)c1ccncc1	3	103*	-6	-11	-8	1	39	44*
CC(=O)N1c2ccc(S(=O)(=O)N3CCC(C(=O)N4CCC(C)CC4)CC3)cc2CC1C (configuration not stated)	1	13	-14	-45	-2	1	/	/
COc1ccccc1C(=O)Nc1sc2c(c1C(N)=O)CCCC2	-1	79*	-4	-4	-2	0	69*	5
N=c1c(C(=O)NC2CCCC2)cc2c(=O)n3ccccc3nc2n1CCN1CCOCC1	-1	102*	-8	-7	-10	0	35	43*
Cc1ccc(SCCOCCN2CCc3ccccc3C2)cc1	-1	12	-24	-37	-2	0	/	/
O=C(Nc1cc2c(cc1C(=O)O)OCCCO2)c1ccc(F)cc1F	1	6	-5	-2	-8	0	/	/
O=C(CCNS(=O)(=O)c1ccc(F)c(F)c1)NCCN1CCOCC1	1	4	0	-20	3	0	/	/
COc1cccc(-c2nc(NCC3CCCO3)c3ccccc3n2)c1O (configuration not stated)	-1	25	-13	-26	-9	-1	/	/
O=C(OCC#CCSc1nnc(-c2ccc([N+](=O)[O-])cc2)o1)c1cccs1	3	87*	-7	-10	-14	3	51	30*
N#Cc1cc2[nH]c3ccccc3c2[n+](-c2ccc([N+](=O)[O-])cc2)c1N	0	124*	-5	4	-8	0	32	38*
Cc1ccc(NC(=O)c2sccc2SCc2cccc(C(F)(F)F)c2)cc1	1	5	-10	10	-7	1	/	/
CCC(C)NC(=O)C(Cc1ccccc1)NS(=O)(=O)c1cccc2nsnc12 (configuration not stated)	-1	153*	-18	2	-3	-1	55*	-4
O=C(Nc1ccc(Cl)cn1)c1ccc2ccccc2n1	0	7	-5	-8	0	1	/	/
Cc1nn(C(C)C(=O)NNC(=S)Nc2ccc(Cl)cc2)c(C)c1[N+](=O)[O-] (configuration not stated)	-1	7	-22	-18	-3	0	/	/
SMILES	OXTR ag	OX1R antag-1	CHO parental Ca	OX1R antag-2	OXTR potentiate	V1R ag counter	OX1R HTRF confirm	CHO-K1 HTRF cnt
COc1cc(/C=C2\SC(=S)N(Nc3ncc(C(F)(F)F)cc3Cl)C2=O)ccc1O	24*	7	40*	49*	-15	39*	/	/
O=C(Nc1cccc(Cl)c1)Nc1ccc(Br)cc1F	8	82*	10	15	-14	9	36	15
COc1ccc(C(C)(C)C)cc1NC(=O)COc1ccc(-c2nnco2)cc1	0	4	-11	7	-6	1	/	/
COc1cc(C(=O)Nc2cccc3cccnc23)cc(OC)c1OC	-3	26	-27	-38	-10	-1	/	/
Cc1cccn2c(=O)c3cc(C#N)c(=O)n(-c4c(C)n(C)n(-c5ccccc5)c4=O)c3nc12	1	147*	3	-19	-8	0	53	55*
O=C(NC(=S)Nc1cccc2cccnc12)c1cccs1	-1	95*	-24	24	-1	0	93*	7
COc1cc2ncc(S(=O)(=O)c3ccccc3)c(N3CCCC(C)C3)c2cc1OC (configuration not stated)	-2	27	16	-14	-10	2	/	/
O=C(CSc1ccccc1F)NC(=O)c1ccccc1Br	0	2	-6	-9	0	1	/	/
NC(=O)N/N=C/C=C/c1ccc(F)cc1	-1	12	-3	6	4	0	/	/
COc1ccc(N2CCN(Cc3cc(=O)c(OCC(=O)NC4CCCC4)co3)CC2)cc1	-1	2	-7	-6	2	0	/	/
Cc1csc(N/N=C/c2ccc([N+](=O)[O-])cc2)n1	1	27	-8	-14	-3	1	/	/
NC(=O)CC(NC(=O)Cc1cccc2ccccc12)c1ccc(NCCN2CCCC2)c([N+](=O)[O-])c1 (configuration not stated)	3	84*	-8	-6	-3	0	22	13
COc1ccc(S(=O)(=O)N2CCCC2)c(Cl)c1Cl	-1	20	-20	-13	3	0	/	/
CC(=O)c1ccc(NC(=O)Nc2ccc3c(c2)N(C)C(=O)CS3)cc1	12	79*	-1	-15	-25	12	19	11

From PubChem
